One data set has as its system Oct1+/+ and Oct1-/- mice. In words: Toxicity study of oxaliplatin in Oct1+/+ and Oct1-/- mice. The data set is classed as in vivo, mouse. To be noted: 6 mg/kg i.p. once daily for 5 days.
Data set [1] in a line: Tissue accumulation of platinum in Oct1+/+ and Oct1-/- mice. As to conditions: 1 h after 8 mg/kg i.v. The data set is classed as in vivo, mouse. The method in brief:
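Male FVB Oct1+/+ and Oct1-/- mice (8 weeks) were given 8 mg/kg in saline i.v. by tail vein and killed 1 h later. Liver, kidney, heart, lung, brain, intestine, spleen and muscle were snap-frozen. Total Pt was measured by ICP-MS in 10–30 mg tissue and reported as nmol/g tissue; plasma was reported in μM.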

Data set [2] relates to primary mouse hepatocytes. The class given is in vitro ADME. To be noted: 30 min exposure.

Read-outs that look alike come from different tables or passages of the source.

For the compound `O=C1[O][Pt]2([NH][C@@H]3CCCC[C@H]3[NH]2)[O]C1=O` [oxaliplatin, Oxaliplatin, reference compound], the “relative body weight loss” value amounted to 15.1% in the data set with Oct1+/+ and Oct1-/- mice (Oct1+/+ mice); 6.8% with Oct1+/+ and Oct1-/- mice (Oct1-/- mice). Further, in the data set on Oct1+/+ and Oct1-/- mice (either Oct1+/+ or Oct1-/- mice), the liver histopathology examination entry was “no clear sign of liver damage”. Also, the plasma concentration was determined as 5.96 ± 0.54 µM in data set [1] (Oct1+/+ mice) and 6.69 ± 0.62 µM in data set [1] (Oct1-/- mice). For the same compound, the entries for the “hepatocellular uptake rate, wild-type as fold of Oct1-/-” value in data set [2] (1 μM) and in data set [2] (5 μM) were 1.8 fold and 1.4 fold, respectively. Further, the hepatocellular uptake rate in data set [2] (hepatocytes from Oct1-/- mice, 1 μM) was 0.855 ± 0.184 pmol/mg protein/hr; in data set [2] (hepatocytes from Oct1-/- mice, 5 μM), 3.97 ± 0.500 pmol/mg protein/hr; in data set [2] (hepatocytes from Oct1 wild-type mice, 1 μM), 1.54 ± 0.300 pmol/mg protein/hr; in data set [2] (hepatocytes from Oct1 wild-type mice, 5 μM) it was 5.55 ± 0.384 pmol/mg protein/hr.

For the origin of these results see PMC3040319 (Pharmaceutical Research, 2010).
